The source of these data is article PMC2948526 (Antiviral chemistry & chemotherapy, 2010).

Data set [1] concerns Ad4. Briefly: Ad4 yield reduction assay. It is filed as cell-based, human adenovirus type-4. The note with it: A549 cells, 10 μM olomoucine II, 100 μM cidofovir or both. The procedure, abridged:
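Confluent A549 monolayers were infected with 2,000 PFU/well Ad4 (multistep growth curve, MOI 0.01) for 1 h at 37°C with rocking. They were rinsed, then kept in medium with 10 μM test compound, 100 μM cidofovir, or both. Cells and media were harvested separately at 6–96 h, and released and total virus were titrated on A549 cells. The 0 h point is the inoculum.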

Data set [2] in a line: WST-1 cytotoxicity assay, HFFF cells. It is filed as cell-based, human. The following applies: human, HFFF cells (human fetal foreskin fibroblasts), confluent.
Data set [3] deals with HFFF cells. Briefly: WST-1 cytotoxicity assay, HFFF cells. It is filed as cell-based, human. The following applies: 2.4–5.3 μM olomoucine II, WST-1, fibroblasts.
Data set [4] in a line: WST-1 cytotoxicity assay, A549 cells. It is filed as cell-based. The following applies: human, A549 cells (human lung carcinoma epithelial cells). An outline of the steps:
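A549 cells were grown in DMEM with 10% heat-inactivated FBS and antibiotics, then exposed to test compound. Viability was measured with a WST-1 kit, following the kit protocol, as absorbance at 450 nm.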

Data set [5] concerns human fetal foreskin fibroblast cells. The data set can be described thus: Apoptosis as caspase-3/7 activity. It is filed as cell-based. The following applies: 15–50 μM olomoucine II; 24, 48, 72 h. The procedure, abridged:
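Confluent HFFF cells (DMEM, 10% heat-inactivated FBS) were exposed for 24, 48 or 72 h to test compound dilutions, to mock treatment, or to serum deprivation. Caspase-3/7 activity was read by Caspase-Glo 3/7 luminescence, following the kit protocol. Values are blank-subtracted relative luminescence units ± SD.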

The test system of data set [6] is CDK9. The following applies: cited from earlier work.

Consider `Nc1ccn(C[C@@H](CO)OCP(=O)(O)O)c(=O)n1` [Cidofovir, (S)-1-[3-hydroxy-2-(phosphonylmethoxy)propyl]-cytosine, reference compound], for which the “Reduction of total virus yield” value in data set [1] (24 h post-infection) is on record as 2 log (log10 PFU); in data set [1] (48 h post-infection), 2 log; in data set [1] (96 h post-infection) it was 3 log.

Turning to `CC[C@H](CO)Nc1nc(NCc2ccccc2O)c2ncn(C(C)C)c2n1` [Olomoucine II, 6-(2-hydroxybenzylamino)-2-{[(1R)-(hydroxymethyl)propyl]amino}-9-isopropylpurine], in data set [2], the CC50 at 24 h was above 100 µM, it took 73 ± 4 µM to reach half-maximal cytotoxicity (CC50 at 48 h), it took 16 ± 2 µM to reach half-maximal cytotoxicity (CC50 at 72 h) and the CC50 at 96 h came out at 17 ± 2 µM. Moreover, in data set [2], the CC50 at 168 h amounted to 16 ± 3 µM. Moreover, the “Cytotoxicity at antiviral IC50 levels” value in data set [3] is recorded as “no significant cytotoxicity was detected”. In data set [4], the CC50 at 48 h was above 100 µM, the CC50 at 96 h was above 100 µM and the CC50 at 120 h was above 100 µM. Besides, in data set [1] (24 h post-infection), the “Reduction of total virus yield” value is given as 5 log (log10 PFU). Also, in data set [1] (48 h post-infection), the “Reduction of total virus yield” value was determined as 1 log. Moreover, the “Reduction of total virus yield” value in data set [1] (96 h post-infection) is listed as “no overall effect on virus yield”. For the same molecule, the Caspase-3/7 activity result in data set [5] is listed as “caspase activation”. In data set [6], the “Higher inhibitory activity for CDK9 compared with roscovitine” value was 10 fold.

As for `CC[C@H](CO)Nc1nc(NCc2ccccc2)c2ncn(C(C)C)c2n1` [Roscovitine, 2-(R)-(1-ethyl-2-hydroxyethylamino)-6-benzylamino-9-isopropylpurine, reference compound], in data set [2], the CC50 at 24 h was above 100 µM, the CC50 at 48 h turned out to be 84 ± 5 µM, the CC50 at 72 h stood at 21 ± 2 µM and the CC50 at 168 h amounted to 30 ± 4 µM. Further, in data set [4], the CC50 at 48 h was above 100 µM, the cytotoxic concentration (CC50) at 96 h is above 100 µM and the CC50 at 120 h is above 100 µM.
